For 52 molecules, ED50 and Inhibition results are on record in ChEMBL document CHEMBL1123497, “Structure-activity studies of 4,6-disubstituted 2-(morpholinocarbonyl)furo[3,2-b]indole derivatives with analgesic and antiinflammatory activities” (1986).

Holding throughout (format): functional
The species entered for assay [1] is Mus musculus. In words: Inhibition of acetic acid induced writhing in mice. An outline of the steps:
(§1)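 Mice received drug orally 30 min before an ip injection of 0.7% acetic acid (10 mL/kg). Writhes were counted 10–20 min after injection, and % inhibition was taken against a control group. ED50 and 95% confidence limits came from the Litchfield–Wilcoxon method.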
Background: Writhing tests count abdominal constrictions after an irritant is injected.

For assay [2], the species on record is Mus musculus. In words: Analgesic activity by acetic acid writhing assay in mice. Set-up: concentration or dose not given beside the values. The method, boiled down: as §1
For assay [3], the system named is Rattus norvegicus. In words: Antiinflammatory activity by Carrageenan edema assay in rats. Set-up: concentration or dose not given beside the values; unit not given here. The method, boiled down: (§2)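 Groups of six male Wistar rats (130–170 g) were dosed orally 60 min before a subplantar injection of 0.5% λ-carrageenin suspension (0.1 mL/rat) into the left hind paw. Foot volume was measured every 60 min for 360 min, and % swelling was compared with controls. ED50 and 95% confidence limits came from Litchfield–Wilcoxon. Screening used % edema inhibition at 100 mg/kg po.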
A general note: In the carrageenan paw model, swelling and tenderness develop within hours.

For assay [4], the species on record is Rattus norvegicus. In words: Compound was evaluated for analgesic activity in Randall-Selitto test in inflamed foot rats. The method, boiled down:
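Groups of six male Wistar rats (90–110 g) received 20% yeast suspension (0.1 mL/rat) subplantar into the right hind paw, then oral drug 120 min later. Pain threshold was read every 60 min for 240 min. A rise of more than 50% over the control group counted as positive. ED50 and 95% confidence limits came from Litchfield–Wilcoxon.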

For assay [5], the species on record is Rattus norvegicus. Description: Compound was evaluated for analgesic activity in Randall-Selitto test in normal foot rats.
The species entered for assay [6] is Rattus norvegicus. In words: Compound was evaluated for antipyretic activity in rats by yeast induced fever test. An outline of the steps: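 Groups of six male Wistar rats (190–210 g) received 7.5% yeast suspension sc (10 mL/kg). Rats whose temperature rose by more than 1 °C were dosed orally 180 min later. Body temperature was recorded automatically every 60 min for 360 min, and % inhibition was compared with controls. ED50 and 95% confidence limits came from Litchfield–Wilcoxon.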

For assay [7], the species on record is Mus musculus. Description: Compound was evaluated for analgesic activity in Pressure test in mice. An outline of the steps:
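Groups of 10 male ddY mice (19–24 g) were dosed orally, and pain threshold to pressure was measured every 30 min for 120 min. A postdrug threshold raised more than 50% over the predrug value counted as positive. ED50 and 95% confidence limits came from Litchfield–Wilcoxon.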

The subject of assay [8] is Rattus norvegicus. Description: Compound was evaluated for antiinflammatory activity in rats by carrageenan edema test. An outline of the steps:
as §2

For assay [9], the species on record is Rattus norvegicus. Description: Compound was evaluated for analgesic activity in Adjuvant-induced arthritic pain test in rats. The method, boiled down:
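Groups of six male SD rats (160–200 g) received 0.5% Mycobacterium butyricum suspension (0.1 mL/rat) intradermally into the distal tail. After 15–18 days, rats that vocalized on gentle flexion were dosed orally, and the pain response was checked every 60 min for 300 min. Absence of response counted as positive. ED50 and 95% confidence limits came from Litchfield–Wilcoxon.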

In general, ED50 refers to the midpoint of the dose-response relation. As for `CCCCCCn1c2cc(C(F)(F)F)ccc2c2oc(C(=O)N3CCOCC3)cc21`, it took a dose of 7.7 mg/kg to reach the 50% effect level in assay [1] (ED50). Besides, the Inhibition in assay [2] was found to be 3%; in assay [3] it was 3.

Turning to `CC(C)OC(=O)n1c2cc(C(F)(F)F)ccc2c2oc(C(=O)N3CCOCC3)cc21`, it took a dose of 4.7 mg/kg to reach the 50% effect level in [1] (ED50). In addition, the Inhibition came to 3% in assay [2] and 3 in assay [3].

As for `CCCCCCCCC(=O)n1c2cc(C(F)(F)F)ccc2c2oc(C(=O)N3CCOCC3)cc21`, the Inhibition is given as 3% in [2] and 2 in [3].

For the molecule `CCOC(=O)n1c2ccccc2c2oc(C(=O)N3CCOCC3)cc21`, the Inhibition came out at 1% in assay [2] and 1 in assay [3].

For the molecule `CC(C)CCn1c2cc(C(F)(F)F)ccc2c2oc(C(=O)N3CCOCC3)cc21`, the 50% effect level in assay [1] (ED50) was put at a dose of 5.1 mg/kg. Further, the Inhibition in assay [2] is 3%; in [3] it was 3.

Take `CC(C)(C)C(=O)n1c2cc(C(F)(F)F)ccc2c2oc(C(=O)N3CCOCC3)cc21`: the Inhibition in assay [2] is reported as 3%; in [3], 1.

Turning to `CC(C)OC(=O)n1c2cc(F)ccc2c2oc(C(=O)N3CCOCC3)cc21`, the Inhibition in assay [2] is recorded as 2%; in assay [3], 1.

As for `CCOC(=O)n1c2cc(Cl)ccc2c2oc(C(=O)N3CCOCC3)cc21`, the results for the Inhibition in assay [2] and in assay [3] were 1% and 2, respectively.

On to `CCOC(=O)n1c2cc(OC)ccc2c2oc(C(=O)N3CCOCC3)cc21`, for which the Inhibition in [2] is 1%; in assay [3] it was 1.

Take `CCCOC(=O)n1c2cc(C(F)(F)F)ccc2c2oc(C(=O)N3CCOCC3)cc21`: in [1], the ED50 turned out to be 34.6 mg/kg. For the same molecule, the Inhibition in assay [2] is listed as 3%; in [3] it was 3.

As to `CC(C)COC(=O)n1c2cc(Cl)ccc2c2oc(C(=O)N3CCOCC3)cc21`, the Inhibition amounted to 2% in [2] and 2 in assay [3].

For `COC(=O)n1c2cc(Cl)ccc2c2oc(C(=O)N3CCOCC3)cc21`, the Inhibition turned out to be 1% in assay [2] and 1 in assay [3].

In the case of `COC(=O)n1c2cc(O)ccc2c2oc(C(=O)N3CCOCC3)cc21`, the results for the Inhibition in assay [2] and in assay [3] were 1% and 1, respectively.

On to `CCCOC(=O)n1c2cc(C)ccc2c2oc(C(=O)N3CCOCC3)cc21`, for which the values for the Inhibition in [2] and in [3] were 2% and 1, respectively.

Regarding `CC(C)CC(=O)n1c2cc(C(F)(F)F)ccc2c2oc(C(=O)N3CCOCC3)cc21`, the ED50 in assay [1] came to 6 mg/kg. In addition, the Inhibition in assay [2] was 3%; in assay [3] it was 3.

As to `COc1ccc2c3oc(C(=O)N4CCOCC4)cc3n(C(=O)OCC(C)C)c2c1`, the Inhibition turned out to be 3% in assay [2] and 1 in [3].

For the molecule `COc1ccc2c3oc(C(=O)N4CCOCC4)cc3n(C(=O)OC(C)C)c2c1`, the Inhibition in [2] turned out to be 2%; in assay [3], 1.

With `COC(=O)n1c2cc(OC)ccc2c2oc(C(=O)N3CCOCC3)cc21`, the Inhibition in [2] amounted to 1%; in assay [3], 1.

With `COC(=O)n1c2cc(F)ccc2c2oc(C(=O)N3CCOCC3)cc21`, the Inhibition in [2] stood at 1%; in assay [3] it was 1.

Molecule `CCCCC(=O)n1c2cc(C(F)(F)F)ccc2c2oc(C(=O)N3CCOCC3)cc21` returned a 50% effective dose (ED50) in assay [1] of 34.5 mg/kg. Also, the figures for the Inhibition in assay [2] and in [3] were 3% and 3, respectively.

Consider `CC(C)Cn1c2cc(C(F)(F)F)ccc2c2oc(C(=O)N3CCOCC3)cc21`, for which the Inhibition in assay [2] was found to be 2%; in [3] it was 3.

Regarding `CCCCCCCCn1c2cc(C(F)(F)F)ccc2c2oc(C(=O)N3CCOCC3)cc21`, the Inhibition in assay [3] was 3.

In the case of `CC(C)=CCn1c2cc(C(F)(F)F)ccc2c2oc(C(=O)N3CCOCC3)cc21`, in assay [1], it took a dose of 10.1 mg/kg to reach the 50% effect level (ED50). Moreover, the Inhibition is 3% in assay [2] and 3 in [3].

`CCCCCCCn1c2cc(C(F)(F)F)ccc2c2oc(C(=O)N3CCOCC3)cc21` showed a 50% effective dose (ED50) in assay [1] of 17.8 mg/kg. The Inhibition is recorded as 3% in assay [2] and 3 in [3].

Take `COC(=O)n1c2cc(C(F)(F)F)ccc2c2oc(C(=O)N3CCOCC3)cc21`: the Inhibition in assay [2] is reported as 1%; in [3], 1.

On to `Cc1ccc2c3oc(C(=O)N4CCOCC4)cc3n(C(=O)OCC(C)C)c2c1`, for which the Inhibition was found to be 2% in assay [2] and 2 in assay [3].

Regarding `CCOC(=O)n1c2cc(C)ccc2c2oc(C(=O)N3CCOCC3)cc21`, the Inhibition in assay [2] was found to be 2%; in assay [3], 3.

In the case of `CCCCCn1c2cc(C(F)(F)F)ccc2c2oc(C(=O)N3CCOCC3)cc21`, the ED50 in assay [1] worked out at 10.9 mg/kg. The Inhibition turned out to be 3% in assay [2] and 3 in [3].

Regarding `CCCCOC(=O)n1c2cc(OC)ccc2c2oc(C(=O)N3CCOCC3)cc21`, the Inhibition is recorded as 2% in assay [2] and 1 in assay [3].

In the case of `CCCCOC(=O)n1c2ccccc2c2oc(C(=O)N3CCOCC3)cc21`, the Inhibition came to 1% in assay [2] and 1 in assay [3].

Regarding `CCCOC(=O)n1c2cc(Cl)ccc2c2oc(C(=O)N3CCOCC3)cc21`, the Inhibition in assay [2] was 2%; in assay [3], 2.

For `CCCCOC(=O)n1c2cc(Cl)ccc2c2oc(C(=O)N3CCOCC3)cc21`, the results for the Inhibition in assay [2] and in [3] were 3% and 2, respectively.

`CC(C)C(=O)n1c2cc(C(F)(F)F)ccc2c2oc(C(=O)N3CCOCC3)cc21`: in assay [1], it took a dose of 7.3 mg/kg to reach the 50% effect level (ED50). Moreover, the Inhibition in assay [2] worked out at 3%; in assay [3], 3.

`CCOC(=O)n1c2cc(C(F)(F)F)ccc2c2oc(C(=O)N3CCOCC3)cc21` showed a 50% effective dose (ED50) in [1] of 35.6 mg/kg. The values for the Inhibition in [2] and in [3] were 3% and 3, respectively.

`CC(C)CCCn1c2cc(C(F)(F)F)ccc2c2oc(C(=O)N3CCOCC3)cc21` returned a median effective dose (ED50) in [1] of 6 mg/kg. Also, the values for the Inhibition in assay [2] and in assay [3] were 3% and 3, respectively.

For the molecule `CCOC(=O)n1c2cc(O)ccc2c2oc(C(=O)N3CCOCC3)cc21`, the Inhibition came to 2% in assay [2] and 1 in [3].

Take `CCCOC(=O)n1c2cc(OC)ccc2c2oc(C(=O)N3CCOCC3)cc21`: the Inhibition in assay [2] came out at 2%; in assay [3], 1.

Consider `CC(C)OC(=O)n1c2cc(Cl)ccc2c2oc(C(=O)N3CCOCC3)cc21`, for which it took a dose of 21.4 mg/kg to reach the 50% effect level in assay [1] (ED50). Also, the values for the Inhibition in assay [2] and in assay [3] were 3% and 3, respectively.

In [1], `CCCCOC(=O)n1c2cc(C(F)(F)F)ccc2c2oc(C(=O)N3CCOCC3)cc21` displayed an ED50 of 21.4 mg/kg. Besides, the results for the Inhibition in assay [2] and in assay [3] were 3% and 3, respectively.

With `CCOC(=O)n1c2cc(F)ccc2c2oc(C(=O)N3CCOCC3)cc21`, the Inhibition in [2] was found to be 1%; in assay [3], 1.

Regarding `Cc1ccc2c3oc(C(=O)N4CCOCC4)cc3n(C(=O)OC(C)C)c2c1`, the median effective dose (ED50) in assay [1] came to 26 mg/kg. For the same molecule, the Inhibition in assay [2] came out at 3%; in assay [3], 3.

With `CCCCOC(=O)n1c2cc(C)ccc2c2oc(C(=O)N3CCOCC3)cc21`, the Inhibition is listed as 2% in assay [2] and 1 in assay [3].

As for `COC(=O)n1c2cc(C)ccc2c2oc(C(=O)N3CCOCC3)cc21`, the Inhibition is 1% in assay [2] and 2 in assay [3].

The molecule `CCCCn1c2cc(C(F)(F)F)ccc2c2oc(C(=O)N3CCOCC3)cc21` gave an ED50 in assay [1] of 29.5 mg/kg. The Inhibition stood at 3% in assay [2] and 3 in [3].

With `CCCOC(=O)n1c2ccccc2c2oc(C(=O)N3CCOCC3)cc21`, the Inhibition came to 1% in assay [2] and 1 in assay [3].

In the case of `O=C(Cn1c(=O)sc2ccc(Cl)cc21)N1CCN(CCO)CC1` [TIARAMIDE], the ED50 was 94.6 mg/kg in assay [4]; 74 mg/kg in assay [1]; over 160 mg/kg in assay [5]; 171 mg/kg in assay [6]; 116 mg/kg in assay [7]; 119 mg/kg in assay [8]. In addition, the median effective dose (ED50) in [9] was determined as 176 mg/kg.

Consider `CC(C)COC(=O)n1c2ccccc2c2oc(C(=O)N3CCOCC3)cc21`, for which the values for the Inhibition in assay [2] and in assay [3] were 1% and 1, respectively.

For `CCCOC(=O)n1c2cc(F)ccc2c2oc(C(=O)N3CCOCC3)cc21`, the Inhibition in assay [2] is given as 2%; in assay [3], 1.

As for `CC(C)COC(=O)n1c2cc(F)ccc2c2oc(C(=O)N3CCOCC3)cc21`, the Inhibition worked out at 2% in assay [2] and 1 in [3].

For the molecule `CC(C)COC(=O)n1c2cc(C(F)(F)F)ccc2c2oc(C(=O)N3CCOCC3)cc21`, the results for the Inhibition in assay [2] and in assay [3] were 2% and 2, respectively.

In the case of `CCCCOC(=O)n1c2cc(F)ccc2c2oc(C(=O)N3CCOCC3)cc21`, the Inhibition in assay [2] is given as 2%; in assay [3] it was 1.

As for `CC(C)OC(=O)n1c2ccccc2c2oc(C(=O)N3CCOCC3)cc21`, the figures for the Inhibition in assay [2] and in assay [3] were 2% and 2, respectively.
